Tests used:
patient 2 tumor CR cells = experiment: Drug sensitivity assay; format: cell-based, Human; conditions: for Sensitivity of tumor-derived CR cells compared with normal CR cells: patient 2, IC50 comparison, 72 hour, P < .01 where significant
Procedure, shortened: (§1)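 Tumor CR cells came from radical prostatectomy tissue (>70% tumor) by protease dissociation and the conditional reprogramming method, alongside matched benign CR cells. 3000 cells per well were seeded in conditioned medium, in triplicate. After 24 h, medium containing test compound was added. […] Values are mean ± SD of three separate experiments in triplicate.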

patient 1 tumor CR cells = experiment: Drug sensitivity assay; format: cell-based, Human; conditions: for Sensitivity of tumor-derived CR cells compared with benign CR cells: patient 1, IC50 comparison, 72 hour, P < .05 where significant
Procedure, shortened: as §1

metastatic CRPC [1] = conditions: phase I trials; cited from earlier work
metastatic CRPC [2] = conditions: phase II trial, CFZ in combination with other drugs; cited from earlier work
normal CR cells = format: cell-based, Human; conditions: shared by patients 1 and 2; FDR 0.05; FC 1.5
Procedure, shortened: (§2)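 Tumor and normal CR cells from each patient were grown in conditioned medium and given test compound (28 nM for patient 1, 6.5 nM for patient 2) or DMSO, then profiled by RNA-seq. Treated-vs-DMSO DEGs were called at FDR < 0.05 and FC 1.5. Induced and inhibited gene sets were compared across both patients' cells by Venn diagram (Venny).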

tumor CR cells = format: cell-based, Human; conditions: shared by patients 1 and 2; FDR 0.05; FC 1.5
Procedure, shortened: as §2

Compound: S=C=NCCc1ccccc1 [PTC, phenethyl isothiocyanate]
- Sensitivity of tumor-derived CR cells compared with normal CR cells (patient 2 tumor CR cells): no differences in sensitivity

Compound: C[S+]([O-])CCCCN=C=S (stereo not shown) [SFN, sulforaphane]
- Sensitivity of tumor-derived CR cells compared with benign CR cells (patient 1 tumor CR cells): more sensitive
- Sensitivity of tumor-derived CR cells compared with normal CR cells (patient 2 tumor CR cells): no differences in sensitivity

Compound: Nc1nccc(-c2c(-c3ccc(F)cc3)ncn2C2CCNCC2)n1 [SB220025]
- Sensitivity of tumor-derived CR cells compared with benign CR cells (patient 1 tumor CR cells): No significant differential responses
- Sensitivity of tumor-derived CR cells compared with normal CR cells (patient 2 tumor CR cells): No significant differential responses

Compound: CC(C)C[C@H](NC(=O)[C@H](Cc1ccccc1)NC(=O)c1cnccn1)B(O)O [BTZ, bortezomib]
- Sensitivity of tumor-derived CR cells compared with benign CR cells (patient 1 tumor CR cells): more sensitive
- Sensitivity of tumor-derived CR cells compared with normal CR cells (patient 2 tumor CR cells): significant responses
- patients showing stable PSA (metastatic CRPC [1]): 25%
- patients with more than 50% decline in PSA (metastatic CRPC [1]): 4%

Compound: CC(C)C[C@H](NC(=O)[C@H](CCc1ccccc1)NC(=O)CN1CCOCC1)C(=O)N[C@@H](Cc1ccccc1)C(=O)N[C@@H](CC(C)C)C(=O)[C@@]1(C)CO1 [CFZ, carfilzomib]
- patients with a decline in PSA (metastatic CRPC [2]): 3.5%
- IC50 (patient 1 tumor CR cells; Homo sapiens, 72 h): 28 nM
- Sensitivity of tumor-derived CR cells compared with benign CR cells (patient 1 tumor CR cells): more sensitive
- IC50 (patient 2 tumor CR cells; Homo sapiens, 72 h): 6.5 nM
- Sensitivity of tumor-derived CR cells compared with normal CR cells (patient 2 tumor CR cells): significant responses
- shared genes inhibited in the normal CR cells (normal CR cells): 56
- common genes exclusively induced in the tumor CR cells (tumor CR cells): 23
- genes inhibited that were shared in the tumor CR cells (tumor CR cells): 45

Compound: N[C@@H](CCC(=O)N[C@@H](CS)C(=O)NCC(=O)O)C(=O)O [GSH, glutathione]
- Sensitivity of tumor-derived CR cells compared with benign CR cells (patient 1 tumor CR cells): No significant differential responses
- Sensitivity of tumor-derived CR cells compared with normal CR cells (patient 2 tumor CR cells): No significant differential responses
